Here are results for one molecule from ChEMBL document CHEMBL4004835, “Discovery of Novel Disruptor of Silencing Telomeric 1-Like (DOT1L) Inhibitors using a Target-Specific Scoring Function for the (S)-Adenosyl-l-methionine (SAM)-Dependent Methyltransferase Family” (J Med Chem, 2017).

Activity calls are given as the source filed them. The rule behind the calls is not given here. A value given as a limit tells only on which side of the number the result lay.

The target of test [1] is Histone-lysine N-methyltransferase, H3 lysine-36 specific (Homo sapiens) (UniProt Q96L73). Put plainly: Inhibition of NSD1 (unknown origin) at 50 and 100 uM preincubated for 15 mins followed by substrate and [3H]-SAM addition after 120 mins by MicroBeta counting. The procedure, abridged: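 In modified Tris buffer, enzyme incubated 15 min at room temperature, then substrate and [3H]SAM added; stopped at 120 min with cold SAM; transferred to a 0.5% PEI-pretreated GF/B plate, washed 3× with water, read by MicroBeta.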

Test [2] has as its target Protein arginine N-methyltransferase 1 (Homo sapiens) (UniProt Q99873). Put plainly: Inhibition of PRMT1 (unknown origin) preincubated for 15 mins followed by biotinylated H3R2 substrate/[…]SAM addition for 60 mins measured after further 60 mins by AlphaLISA assay. The procedure, abridged:
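Enzyme incubated 15 min at room temperature; biotinylated H3R2 peptide (50 nM final) and SAM (300 nM final) added; at 60 min acceptor beads (10 μg/mL final) stop the reaction; after 60 min, donor beads (10 μg/mL final) added, 30 min at room temperature in low light; alpha signal read.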
(In Alpha technology, singlet oxygen from a donor bead excites a nearby acceptor bead.)

The target of test [3] is T1, Histone-lysine N-methyltransferase, H3 lysine-79 specific (Homo sapiens, UniProt Q8TEK3). Put plainly: Inhibition of N-terminal 6His-tagged human DOT1L (1 to 416 residues) expressed in Escherichia coli BL21(DE3) at 50 uM using histone H3 as substrate preincubated for 15 mins followed by SAM addition measured after 60 mins by AlphaLISA assay. The procedure, abridged:
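DOT1L (80 nM final) preincubated with compound 15 min at 25 °C; SAM 1 mM and oligonucleosomes 0.25 ng/μL added in 50 mM Tris-HCl pH 8.0, 150 mM NaCl, 3 mM MgCl2, 0.1% BSA, 60 min at 25 °C; stopped with high-salt buffer; H3K79me2 detected with anti-H3 acceptor beads, biotinylated antibody, then streptavidin donor beads.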
Target sequence in this assay (Q8TEK3 whole entry, looked up, the tested form may be a part): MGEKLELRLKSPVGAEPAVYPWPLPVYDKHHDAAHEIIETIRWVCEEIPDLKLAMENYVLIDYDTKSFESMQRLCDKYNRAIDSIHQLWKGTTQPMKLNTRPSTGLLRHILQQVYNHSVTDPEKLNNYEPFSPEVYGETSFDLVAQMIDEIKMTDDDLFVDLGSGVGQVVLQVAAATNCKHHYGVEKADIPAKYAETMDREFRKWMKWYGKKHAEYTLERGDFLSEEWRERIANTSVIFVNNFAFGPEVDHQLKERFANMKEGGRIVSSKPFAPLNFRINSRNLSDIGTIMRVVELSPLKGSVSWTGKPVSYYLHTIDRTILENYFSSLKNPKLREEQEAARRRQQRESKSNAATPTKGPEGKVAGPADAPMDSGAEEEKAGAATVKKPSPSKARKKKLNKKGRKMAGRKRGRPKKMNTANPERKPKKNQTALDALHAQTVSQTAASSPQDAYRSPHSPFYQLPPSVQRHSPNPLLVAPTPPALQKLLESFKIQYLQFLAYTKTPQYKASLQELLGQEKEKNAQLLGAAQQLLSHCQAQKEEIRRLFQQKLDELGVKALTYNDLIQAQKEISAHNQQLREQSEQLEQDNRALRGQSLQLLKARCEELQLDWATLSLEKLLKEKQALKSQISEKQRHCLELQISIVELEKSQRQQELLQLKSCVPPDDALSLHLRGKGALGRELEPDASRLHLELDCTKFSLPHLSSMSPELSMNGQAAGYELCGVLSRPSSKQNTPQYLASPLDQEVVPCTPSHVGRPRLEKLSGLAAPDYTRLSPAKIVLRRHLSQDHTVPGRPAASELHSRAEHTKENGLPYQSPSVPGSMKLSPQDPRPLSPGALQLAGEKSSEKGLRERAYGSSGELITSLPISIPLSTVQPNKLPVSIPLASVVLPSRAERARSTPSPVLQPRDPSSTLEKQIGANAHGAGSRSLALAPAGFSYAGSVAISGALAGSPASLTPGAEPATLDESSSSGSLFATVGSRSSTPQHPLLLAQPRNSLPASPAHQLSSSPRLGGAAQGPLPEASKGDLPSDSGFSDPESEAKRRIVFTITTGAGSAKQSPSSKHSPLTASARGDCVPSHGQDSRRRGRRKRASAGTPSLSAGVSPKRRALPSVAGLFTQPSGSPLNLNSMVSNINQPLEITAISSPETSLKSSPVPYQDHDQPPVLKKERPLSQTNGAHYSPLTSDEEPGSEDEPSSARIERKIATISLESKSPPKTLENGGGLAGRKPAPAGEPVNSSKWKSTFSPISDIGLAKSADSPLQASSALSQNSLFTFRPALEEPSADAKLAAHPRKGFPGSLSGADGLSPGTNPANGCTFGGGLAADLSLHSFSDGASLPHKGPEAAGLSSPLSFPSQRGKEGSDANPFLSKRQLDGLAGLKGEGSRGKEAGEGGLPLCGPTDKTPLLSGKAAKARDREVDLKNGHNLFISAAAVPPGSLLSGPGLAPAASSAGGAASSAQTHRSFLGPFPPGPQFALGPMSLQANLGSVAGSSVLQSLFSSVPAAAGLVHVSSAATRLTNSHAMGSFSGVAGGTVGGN

For test [4], the system named is K562. The experiment in a line: Cytotoxicity against human K562 cells assessed as reduction in cell viability after 72 hrs by alamar blue assay. In kind it is functional, cell-based. Conditions: K562, 72 h. An outline of the steps: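 Cells cultured in RPMI 1640 with 10% FBS and 1% penicillin/streptomycin, treated with a range of concentrations or equal DMSO, 37 °C, 5% CO2, 72 h. Viability read by alamar blue (ex 544/em 590 nm); percent proliferation and IC50 curve fitted.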

Test [5] has as its system MV4-11. Put plainly: Induction of apoptosis in human MV4-11 cells assessed as late apoptotic cells at 25 uM after 72 hrs by annexin V/FITC and propidium iodide staining-based flow cytometric analysis (reference value: 4.02 %). In kind it is functional. For orientation: Flow cytometry measures light scatter and fluorescence of single cells or particles in a stream.
For test [6], the system named is MV4-11. The experiment in a line: Induction of apoptosis in human MV4-11 cells assessed as early apoptotic cells at 6.25 uM after 72 hrs by annexin V/FITC and propidium iodide staining-based flow cytometric analysis (reference value: 5.66 %). It is filed as functional.
Test [7] addresses T1, Histone-lysine N-methyltransferase, H3 lysine-79 specific. The experiment in a line: Inhibition of N-terminal 6His-tagged human DOT1L (1 to 416 residues) expressed in Escherichia coli BL21(DE3) at preincubated for 15 mins followed by [3H]-SAM addition measured after 120 mins by radioactive methylation assay. An outline of the steps: (§1)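 DOT1L and compound preincubated 15 min at room temperature; oligonucleosome and 3H-SAM added; reaction 120 min at room temperature, stopped with cold SAM; transferred to 0.5% PEI-pretreated filter plate, washed 3× with water, read by liquid scintillation counting.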
Target sequence in this assay (Q8TEK3 whole entry, the tested form may be a part): as the sequence (Q8TEK3 whole entry, looked up, the tested form may be a part) above

For test [8], the system named is MV4-11. Put plainly: Induction of apoptosis in human MV4-11 cells assessed as viable cells at 25 uM after 72 hrs by annexin V/FITC and propidium iodide staining-based flow cytometric analysis (reference value: 90.3 %). It is filed as functional. The settings on record: MV4-11, 72 h, read-out: Activity.
The target of test [9] is DNA (cytosine-5)-methyltransferase 1 (Homo sapiens) (UniProt P26358). Put plainly: Inhibition of DNMT1 (unknown origin) at 50 and 100 uM preincubated for 15 mins followed by poly(dI-DC) substrate and [3H]-SAM addition after 120 mins by liquid MicroBeta counting. An outline of the steps: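 In modified Tris buffer, enzyme preincubated 15 min at room temperature; poly(dI-dC) substrate and [3H]SAM added; 120 min at 37 °C; reaction transferred to 0.5% PEI-pretreated filter plates, vacuumed, read by MicroBeta; SAH as positive control.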

The subject of test [10] is MV4-11. Put plainly: Induction of apoptosis in human MV4-11 cells assessed as late apoptotic cells at 12.5 uM after 72 hrs by annexin V/FITC and propidium iodide staining-based flow cytometric analysis (reference value: 4.02 %). It is filed as functional.
Test [11] has as its system MV4-11. The experiment in a line: Induction of cell cycle arrest in human MV4-11 cells assessed as accumulation at S phase at 50 uM after 48 hrs by propidium iodide/RNase-staining based flow cytometric analysis (reference value: 24.40 %). It is filed as functional. The procedure, abridged:
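MV4-11 cells (2 × 10^6) seeded in 12-well dishes, treated with different concentrations for 48 h, processed with a PI/RNase staining kit and analysed for cell-cycle distribution by FACSCalibur flow cytometry.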

In test [12] the test system is MV4-11. The experiment in a line: Induction of apoptosis in human MV4-11 cells assessed as viable cells at 50 uM after 72 hrs by annexin V/FITC and propidium iodide staining-based flow cytometric analysis (reference value: 90.3 %). It is filed as functional. Conditions: MV4-11, 72 h, read-out: Activity.
In test [13] the target is T1, Histone-lysine N-methyltransferase, H3 lysine-79 specific. Put plainly: Inhibition of N-terminal 6His-tagged human DOT1L (1 to 416 residues) expressed in Escherichia coli BL21(DE3) at 50 uM preincubated for 15 mins followed by [3H]-SAM addition measured after 120 mins by radioactive methylation assay. The procedure, abridged: as §1
Target sequence in this assay (Q8TEK3 whole entry, looked up, the tested form may be a part): as above
The target is the same in test [14]. The experiment in a line: Binding affinity to human N-terminal 6His-tagged DOT1L (1 to 416 residues) expressed in Escherichia coli BL21(DE3) after 150 secs by SPR-based binding assay.
Target sequence in this assay (Q8TEK3 whole entry, the tested form may be a part): as the sequence (Q8TEK3 whole entry, looked up, the tested form may be a part) above
The target is the same in test [15]. Put plainly: Inhibition of N-terminal 6His-tagged human DOT1L (1 to 416 residues) expressed in Escherichia coli BL21(DE3) at 50 and 100 uM preincubated for 15 mins followed by [3H]-SAM addition measured after 120 mins by radioactive methylation assay. An outline of the steps: as §1
Target sequence in this assay (Q8TEK3 whole entry, looked up, the tested form may be a part): as above

Chain of Histone-lysine N-methyltransferase, H3 lysine-36 specific (Homo sapiens) (Q96L73 whole entry): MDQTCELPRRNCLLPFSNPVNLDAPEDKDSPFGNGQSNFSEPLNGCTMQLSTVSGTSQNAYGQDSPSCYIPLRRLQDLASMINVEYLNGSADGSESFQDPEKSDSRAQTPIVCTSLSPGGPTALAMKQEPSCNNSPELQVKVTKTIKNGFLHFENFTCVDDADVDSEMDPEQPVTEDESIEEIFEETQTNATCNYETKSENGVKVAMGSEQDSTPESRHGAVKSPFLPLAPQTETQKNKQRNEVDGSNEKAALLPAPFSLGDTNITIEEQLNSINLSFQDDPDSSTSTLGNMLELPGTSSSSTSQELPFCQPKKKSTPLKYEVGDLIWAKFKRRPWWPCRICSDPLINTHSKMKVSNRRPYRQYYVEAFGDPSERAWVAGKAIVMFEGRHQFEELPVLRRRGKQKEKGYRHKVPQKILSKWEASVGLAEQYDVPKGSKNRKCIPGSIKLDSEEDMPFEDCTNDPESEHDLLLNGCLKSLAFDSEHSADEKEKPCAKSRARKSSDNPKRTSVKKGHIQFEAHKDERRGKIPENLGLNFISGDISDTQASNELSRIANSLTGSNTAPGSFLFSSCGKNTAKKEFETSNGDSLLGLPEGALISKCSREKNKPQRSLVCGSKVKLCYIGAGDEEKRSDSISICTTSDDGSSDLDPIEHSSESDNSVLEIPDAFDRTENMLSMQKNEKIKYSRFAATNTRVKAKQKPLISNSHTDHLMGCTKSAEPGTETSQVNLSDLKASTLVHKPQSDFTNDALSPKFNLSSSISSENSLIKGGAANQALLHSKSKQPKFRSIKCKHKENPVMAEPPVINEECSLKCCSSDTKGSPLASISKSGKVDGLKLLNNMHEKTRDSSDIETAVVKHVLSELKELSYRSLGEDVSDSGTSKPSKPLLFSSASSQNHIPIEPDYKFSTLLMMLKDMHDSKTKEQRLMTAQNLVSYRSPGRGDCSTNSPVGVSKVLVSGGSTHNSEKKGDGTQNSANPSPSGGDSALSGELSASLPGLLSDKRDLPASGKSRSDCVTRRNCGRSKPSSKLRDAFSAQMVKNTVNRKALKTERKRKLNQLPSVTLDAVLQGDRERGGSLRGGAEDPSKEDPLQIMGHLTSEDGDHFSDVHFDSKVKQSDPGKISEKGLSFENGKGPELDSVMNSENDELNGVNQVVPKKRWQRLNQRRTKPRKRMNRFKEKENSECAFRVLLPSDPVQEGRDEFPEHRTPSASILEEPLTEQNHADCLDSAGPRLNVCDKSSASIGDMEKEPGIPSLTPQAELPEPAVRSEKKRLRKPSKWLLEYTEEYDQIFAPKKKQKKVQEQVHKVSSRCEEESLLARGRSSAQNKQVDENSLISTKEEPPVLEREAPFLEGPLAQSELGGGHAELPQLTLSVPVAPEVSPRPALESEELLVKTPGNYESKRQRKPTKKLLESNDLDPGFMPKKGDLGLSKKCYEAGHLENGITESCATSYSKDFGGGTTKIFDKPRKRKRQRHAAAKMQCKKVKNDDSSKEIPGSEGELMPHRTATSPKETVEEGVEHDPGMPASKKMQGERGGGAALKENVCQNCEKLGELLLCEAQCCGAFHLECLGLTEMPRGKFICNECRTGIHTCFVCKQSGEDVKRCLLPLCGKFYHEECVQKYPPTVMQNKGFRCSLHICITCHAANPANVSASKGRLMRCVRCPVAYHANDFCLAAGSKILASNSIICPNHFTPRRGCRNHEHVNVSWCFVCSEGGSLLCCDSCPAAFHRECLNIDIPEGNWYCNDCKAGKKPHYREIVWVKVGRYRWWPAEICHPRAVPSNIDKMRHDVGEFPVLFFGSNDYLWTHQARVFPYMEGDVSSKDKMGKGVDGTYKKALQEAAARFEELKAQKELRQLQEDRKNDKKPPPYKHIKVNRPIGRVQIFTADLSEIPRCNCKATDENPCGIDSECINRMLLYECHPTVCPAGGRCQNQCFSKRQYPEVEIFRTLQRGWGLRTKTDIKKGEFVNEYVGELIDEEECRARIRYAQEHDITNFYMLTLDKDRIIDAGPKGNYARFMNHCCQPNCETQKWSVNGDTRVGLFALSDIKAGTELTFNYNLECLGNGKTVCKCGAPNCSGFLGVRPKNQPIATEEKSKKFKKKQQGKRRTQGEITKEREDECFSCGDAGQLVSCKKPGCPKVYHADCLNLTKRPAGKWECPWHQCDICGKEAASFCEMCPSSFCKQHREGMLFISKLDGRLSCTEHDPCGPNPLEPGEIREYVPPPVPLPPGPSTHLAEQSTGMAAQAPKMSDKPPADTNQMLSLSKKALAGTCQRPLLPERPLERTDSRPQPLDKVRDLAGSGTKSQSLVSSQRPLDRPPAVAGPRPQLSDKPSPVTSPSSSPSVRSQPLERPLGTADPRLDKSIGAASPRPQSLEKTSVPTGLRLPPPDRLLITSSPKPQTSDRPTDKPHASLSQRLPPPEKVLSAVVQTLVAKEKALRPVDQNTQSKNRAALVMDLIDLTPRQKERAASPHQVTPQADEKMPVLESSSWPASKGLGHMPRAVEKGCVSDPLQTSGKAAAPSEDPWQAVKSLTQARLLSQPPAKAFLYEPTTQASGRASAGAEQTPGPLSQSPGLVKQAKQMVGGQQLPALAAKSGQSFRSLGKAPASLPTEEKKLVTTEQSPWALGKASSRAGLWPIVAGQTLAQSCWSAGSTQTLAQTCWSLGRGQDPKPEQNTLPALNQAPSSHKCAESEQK
Chain of Protein arginine N-methyltransferase 1 (Homo sapiens) (Q99873 whole entry, looked up): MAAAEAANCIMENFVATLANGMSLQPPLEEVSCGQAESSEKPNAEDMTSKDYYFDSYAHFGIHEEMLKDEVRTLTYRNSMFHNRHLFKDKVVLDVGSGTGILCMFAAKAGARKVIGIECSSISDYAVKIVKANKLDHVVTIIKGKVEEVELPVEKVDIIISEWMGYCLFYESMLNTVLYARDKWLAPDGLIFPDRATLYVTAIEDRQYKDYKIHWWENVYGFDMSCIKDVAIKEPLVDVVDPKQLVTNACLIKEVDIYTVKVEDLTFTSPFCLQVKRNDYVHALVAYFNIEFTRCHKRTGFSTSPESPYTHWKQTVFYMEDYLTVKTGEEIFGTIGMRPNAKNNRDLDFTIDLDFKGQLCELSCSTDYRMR

By inhibition is commonly meant the relative decrease from the control value, in per cent. As a reminder, the IC50 is the concentration needed to halve the response being measured. For orientation: Kd means the equilibrium constant for the complex coming apart. A higher Kd goes with weaker binding. As to `Fc1cccc(-c2nn3c(Cn4nnc5ccccc54)nnc3s2)c1`, the inhibition is less than 40% in test [1]; less than 40% in test [2]; more than 40% in [3]; less than 40% in [9]; 68% in [13]. Moreover, the IC50 is more than 200 µM in test [4] and 8.29 µM in test [7]. The Activity in test [5] came out at 33.5%; in test [6], 49.5%; in [10] it was 35.5%; in test [11], 17.76%. For the same molecule, the viability at 25 µM in [8] was determined as 6.76%. Further, in test [12], the viability at 50 µM came out at 3.75%. The equilibrium dissociation constant (Kd) in test [14] was found to be 17.3 µM. The inhibition result in [15] is “Active”.
